ChEMBL document CHEMBL5724801, “EUbOPEN Chemogenomics Library - Multiplex” (2024)
Values joined by “and” are separate entries in the source; they are usually repeats but may differ in a detail not shown here. Identical values can stand only once.

Tested on: Fibroblast
Experiment: Multiplex assay against human fibroblast
Type: toxicity, cell-based
Summary of the method: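 Cells stained live at seeding with Hoechst33342, BioTracker Green Microtubule Cytoskeleton Dye, MitoTracker Red and Annexin V Alexa Fluor 680 were imaged on a CQ1 microscope at 37°C and 5% CO2 after compound addition. Their classification by CellPathfinder machine-learning gating ran from Hoechst high-intensity objects versus normal cells, to healthy, pyknosed or fragmented nuclei among normal cells, to mitotic or apoptotic among pyknosed cells. Tubulin, mitochondrial-mass and membrane-permeability phenotypes are per cents of healthy-nucleus cells.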

[1] = 12 h, 1 µM, compound concentration 1 uM
[2] = 12 h, 10 µM, compound concentration 10 uM
[3] = 24 h, 1 µM, compound concentration 1 uM
[4] = 24 h, 10 µM, compound concentration 10 uM
[5] = 48 h, 1 µM, compound concentration 1 uM
[6] = 48 h, 10 µM, compound concentration 10 uM

## S=C(NCCCc1c[nH]cn1)NCCCN(Cc1ccc(Cl)c(Cl)c1)c1ccc(Br)cn1
[1]
  Population Apoptotic (%): 40% and 31%
  Population Fragmented Nuclei (%): 13% and 30%
  Population Healthy Nuclei (%): 71% and 50%
  Population Hoechst High Intensity Objects (%): 5% and 4%
  Population Membrane Permeable-Phenotype (%): 1% and 5%
  Population Mitochondria Different-Phenotype (%): 5% and 6%
  Population Mitotic Cells (%): 60% and 68%
  Population Normal (%): 94% and 95%
  Population Pyknosed Nuclei (%): 14% and 18%
  Population Tubulin-Different-Phenotype (%): 26% and 37%
  Total Cell Count: 142 and 181
[2]
  Population Apoptotic (%): 47% and 52%
  Population Fragmented Nuclei (%): 27% and 34%
  Population Healthy Nuclei (%): 56% and 53%
  Population Hoechst High Intensity Objects (%): 3% and 5%
  Population Membrane Permeable-Phenotype (%): 0%
  Population Mitochondria Different-Phenotype (%): 15% and 10%
  Population Mitotic Cells (%): 52% and 47%
  Population Normal (%): 96% and 94%
  Population Pyknosed Nuclei (%): 16% and 12%
  Population Tubulin-Different-Phenotype (%): 89%
  Total Cell Count: 220 and 279
[3]
  Population Apoptotic (%): 69% and 23%
  Population Fragmented Nuclei (%): 15% and 30%
  Population Healthy Nuclei (%): 74% and 57%
  Population Hoechst High Intensity Objects (%): 4% and 1%
  Population Membrane Permeable-Phenotype (%): 2%
  Population Mitochondria Different-Phenotype (%): 2% and 6%
  Population Mitotic Cells (%): 30% and 76%
  Population Normal (%): 95% and 98%
  Population Pyknosed Nuclei (%): 9% and 11%
  Population Tubulin-Different-Phenotype (%): 28% and 42%
  Total Cell Count: 137 and 183
[4]
  Population Apoptotic (%): 66% and 61%
  Population Fragmented Nuclei (%): 22% and 27%
  Population Healthy Nuclei (%): 61% and 59%
  Population Hoechst High Intensity Objects (%): 1% and 4%
  Population Membrane Permeable-Phenotype (%): 0% and 2%
  Population Mitochondria Different-Phenotype (%): 19% and 7%
  Population Mitotic Cells (%): 33% and 38%
  Population Normal (%): 98% and 95%
  Population Pyknosed Nuclei (%): 15% and 13%
  Population Tubulin-Different-Phenotype (%): 93% and 95%
  Total Cell Count: 214 and 248
[5]
  Population Apoptotic (%): 75% and 35%
  Population Fragmented Nuclei (%): 27% and 30%
  Population Healthy Nuclei (%): 67% and 59%
  Population Hoechst High Intensity Objects (%): 3% and 4%
  Population Membrane Permeable-Phenotype (%): 0% and 5%
  Population Mitochondria Different-Phenotype (%): 0% and 3%
  Population Mitotic Cells (%): 25% and 64%
  Population Normal (%): 96% and 95%
  Population Pyknosed Nuclei (%): 5% and 10%
  Population Tubulin-Different-Phenotype (%): 24% and 36%
  Total Cell Count: 156 and 178
[6]
  Population Apoptotic (%): 62% and 63%
  Population Fragmented Nuclei (%): 27% and 31%
  Population Healthy Nuclei (%): 59% and 60%
  Population Hoechst High Intensity Objects (%): 6% and 5%
  Population Membrane Permeable-Phenotype (%): 0%
  Population Mitochondria Different-Phenotype (%): 7% and 1%
  Population Mitotic Cells (%): 37% and 36%
  Population Normal (%): 93% and 94%
  Population Pyknosed Nuclei (%): 12% and 7%
  Population Tubulin-Different-Phenotype (%): 91% and 86%
  Total Cell Count: 230 and 293

## CCc1nn2c(C)cc(C)nc2c1Cc1ccc(-c2nnc(C3CCNCC3)o2)cc1
[1]
  Population Apoptotic (%): 34% and 45%
  Population Fragmented Nuclei (%): 17% and 19%
  Population Healthy Nuclei (%): 63% and 46%
  Population Hoechst High Intensity Objects (%): 2% and 6%
  Population Membrane Permeable-Phenotype (%): 2%
  Population Mitochondria Different-Phenotype (%): 5% and 13%
  Population Mitotic Cells (%): 65% and 54%
  Population Normal (%): 97% and 93%
  Population Pyknosed Nuclei (%): 19% and 33%
  Population Tubulin-Different-Phenotype (%): 35% and 62%
  Total Cell Count: 153 and 167
[2]
  Population Fragmented Nuclei (%): 19% and 38%
  Population Healthy Nuclei (%): 62% and 44%
  Population Hoechst High Intensity Objects (%): 5% and 3%
  Population Membrane Permeable-Phenotype (%): 0% and 5%
  Population Mitochondria Different-Phenotype (%): 19% and 14%
  Population Mitotic Cells (%): 48% and 85%
  Population Normal (%): 94% and 96%
  Population Pyknosed Nuclei (%): 18% and 17%
  Population Tubulin-Different-Phenotype (%): 72% and 79%
  Total Cell Count: 188 and 162
[3]
  Population Apoptotic (%): 52% and 56%
  Population Fragmented Nuclei (%): 17% and 26%
  Population Healthy Nuclei (%): 68% and 49%
  Population Hoechst High Intensity Objects (%): 1% and 7%
  Population Membrane Permeable-Phenotype (%): 0% and 6%
  Population Mitotic Cells (%): 47% and 43%
  Population Normal (%): 98% and 92%
  Population Pyknosed Nuclei (%): 13% and 23%
  Population Tubulin-Different-Phenotype (%): 35% and 65%
  Total Cell Count: 153 and 177
[4]
  Population Apoptotic (%): 53% and 56%
  Population Fragmented Nuclei (%): 17% and 40%
  Population Healthy Nuclei (%): 64% and 42%
  Population Hoechst High Intensity Objects (%): 9% and 3%
  Population Membrane Permeable-Phenotype (%): 0% and 11%
  Population Mitochondria Different-Phenotype (%): 22% and 16%
  Population Mitotic Cells (%): 46% and 44%
  Population Normal (%): 90% and 96%
  Population Pyknosed Nuclei (%): 17%
  Population Tubulin-Different-Phenotype (%): 79% and 80%
  Total Cell Count: 185 and 151
[5]
  Population Apoptotic (%): 76% and 62%
  Population Fragmented Nuclei (%): 21% and 30%
  Population Healthy Nuclei (%): 70% and 54%
  Population Hoechst High Intensity Objects (%): 4%
  Population Membrane Permeable-Phenotype (%): 1% and 3%
  Population Mitochondria Different-Phenotype (%): 2% and 12%
  Population Mitotic Cells (%): 23% and 37%
  Population Normal (%): 95%
  Population Pyknosed Nuclei (%): 7% and 14%
  Population Tubulin-Different-Phenotype (%): 32% and 54%
  Total Cell Count: 172 and 168
[6]
  Population Apoptotic (%): 84% and 54%
  Population Fragmented Nuclei (%): 23% and 45%
  Population Healthy Nuclei (%): 62% and 47%
  Population Hoechst High Intensity Objects (%): 9% and 2%
  Population Membrane Permeable-Phenotype (%): 0% and 2%
  Population Mitochondria Different-Phenotype (%): 16% and 17%
  Population Mitotic Cells (%): 15% and 45%
  Population Normal (%): 90% and 97%
  Population Pyknosed Nuclei (%): 13% and 7%
  Population Tubulin-Different-Phenotype (%): 73% and 78%
  Total Cell Count: 208 and 161
